Many of the other results were omitted from the sample, so hits are more common in it than they were.
Insulin prom act: TRM-6 insulin promoter activation | TRM-6 cells, insulin promoter eGFP reporter, imaging; plate-scaled: unstimulated 0, stimulated control 100 | activation, % at 2 µM | 130,000 compounds, 0.81% hits;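 active = activation at 2 µM above a set limit, confirmed on inspection of the cell images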;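 also: share of cells whose green reporter signal exceeds an intensity cutoff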
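material = TRM-6 human fetal islet cells, insulin promoter–eGFP reporter | input = 1,000 TRM-6 cells seeded per well | benchmarks = stimulated versus unstimulated wells as plate controls | measured by = automated fluorescence imaging of paraformaldehyde-fixed, Hoechst-counterstained cells, green channel | schedule = compound exposure 48 h, 37 °C | reagent = tamoxifen at 0.75 µM added at seeding for reporter induction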
Large screens that a line does not name were inactive.

Cc1nn(-c2ccccc2)c(C)c1/C=N/NC(=O)CSc1nnc(SCc2cccc3ccccc23)s1	none
CCC(C)(C)NC(=O)C(c1ccccc1)N(Cc1cccs1)C(=O)Cn1nnc2ccccc21 (centres undefined)	none
O=C(Nc1ccc(Cl)cn1)c1ccc(COCC(F)(F)C(F)F)o1	none
COc1ccc(CCNC(=O)/C(C#N)=C/c2cccc(OCc3ccccc3)c2)cc1OC	none
CN(C)S(=O)(=O)c1cccc(NC(=O)COC(=O)/C=C/c2ccc([N+](=O)[O-])cc2)c1	none
CCOc1ccccc1C(=O)n1nc(C)cc1C	none
O=C(Cc1nc(-c2ccc([N+](=O)[O-])cc2)cs1)Nc1ccccc1	Insulin prom act 193
Cc1ccc(N2CCN(c3ccc(NC(=O)CCC(=O)O)cc3)CC2)cc1	none
Cc1ccc(Sc2ncccc2COC(=O)Nc2c(C)cccc2C)cc1	none
CNc1nc(Oc2ccc(C(=O)OC)cc2)nc(SC)n1	Insulin prom act 493.8
CC(=O)Nc1ccc(NC(=O)CSc2nc(C)nc3sc(C)c(C)c23)cc1	none
CCNS(=O)(=O)c1ccc(C)c(-n2cnnn2)c1C	none
CCOC(=O)c1ccc(NC(=O)C(=O)NCc2ccc(/C=C(/C#N)C(=O)NCCOC)o2)cc1	none
COc1ccc(NC(=O)Cn2c(=O)n(CC(=O)NCc3ccco3)c(=O)c3ccccc32)cc1	none
O=S(=O)(c1ccc(Br)s1)N1CCN(c2ccccc2)CC1	Insulin prom act 575.0
Nn1c(SCC(=O)Nc2ccc3c(c2)OCO3)nnc1-c1ccccc1	none
Cc1cc(C(C)(C)C)oc1C(=O)NCCCNC(=O)c1oc(C(C)(C)C)cc1C	none
O=C(O)CCCC(=O)N1CCc2cc(S(=O)(=O)NCc3ccc(F)cc3)ccc21	none
N=C1SCC(=O)N1c1ncc(Cc2cccc(Cl)c2)s1	Insulin prom act 408
CC(C)CCNC(=O)[C@@H](NC(=O)c1c(F)cccc1F)C(C)C	Insulin prom act 94
COc1cc(C(=O)c2ccccc2)c(OC)cc1C(=O)Nc1ccc(O)cc1	none
COc1cc(CCC(=O)Nc2cc(Cl)ccc2N2CCN(C)CC2)cc(OC)c1OC	none
COc1cccc(S(=O)(=O)Nc2cccc(C(=O)N3CCOCC3)c2)c1	Insulin prom act 466
CCN(CC)C(=S)SCC(=O)c1ccc(Br)cc1	Insulin prom act 381
Cc1ccc(-c2csc3ncnc(N4CCN(C(=O)c5ccccc5)CC4)c23)cc1	none
Cc1ccc(-c2ccc(CCC(=O)O)n2CC(=O)O)cc1	none
CCCOc1ccc(C2C(C(=O)/C=C/c3ccco3)=C(O)C(=O)N2CCN2CCOCC2)cc1OC (centres undefined)	none
CC1CCN(C(=O)c2ccc(S(=O)(=O)Cc3ccccc3F)c([N+](=O)[O-])c2)CC1	none
COc1ccc(CCNC(=O)CSc2nc3cc(Cl)ccc3o2)cc1OC	none
COc1ccc(C(=O)C2CCCN(Cc3ccc(C#CCCO)cc3)C2)cc1F (centres undefined)	none
CC(C)c1ccc(NC2(C#N)C(=O)Nc3ccccc32)cc1 (centres undefined)	Insulin prom act 81
O=C1NC(NS(=O)(=O)c2ccc(Cl)cc2)(C(F)(F)F)C(=O)N1Cc1cccnc1 (centres undefined)	none
CCc1ccc(C(=O)COC(=O)CCc2nc3ccccc3c(=O)[nH]2)cc1	none
COc1ccc(C(=O)CSc2nnc(-c3cc(C)cc(C)c3)o2)cc1	none
Cc1ccccc1NC(=O)OCc1cccnc1Sc1ccc(Cl)cc1	none
Cc1cc(C)c(NC(=O)C2CCCN2C(=O)NC2CCCCC2)c(C)c1 (centres undefined)	none
CC1(C)Cc2cccc(OCC(=O)Nc3cc(C(F)(F)F)ccc3N3CCOCC3)c2O1	none
O=C(/C=C/c1ccc(OCCCF)cc1)NCc1ccc(Cl)cc1	Insulin prom act 223
CCNCc1nc2cc(Cl)ccc2c(=O)[nH]1	none
O=C(NCc1ccccc1)N1CCN(c2ccc(F)cc2)CC1	none
CC(C(=O)O/N=C(\N)c1cccnc1)c1ccc([N+](=O)[O-])cc1 (centres undefined)	none
CC(NC(=S)Nc1ccc(Cl)cc1)C(c1ccccc1)N1CCOCC1 (centres undefined)	none
Clc1ccc(CNCCC2=CCCCC2)cc1	none
CCOC(=O)C1(CC2CCCCO2)CCN(Cc2nc(C(C)C)cs2)CC1 (centres undefined)	Insulin prom act 375
COc1ccc(NC(=O)CSc2nnc(-c3ccoc3C)n2CC2CCCO2)cc1 (centres undefined)	Insulin prom act 506
CN=C(C)c1c(O)c2ccccc2oc1=O	none
CCOC(=O)c1cc(C(C)(C)C)oc1CNC(=O)c1c(C)oc2c1CCCC2	Insulin prom act 493
CCN(CC)C(=O)c1ccc(C)c(Br)c1	none
O=C(NCCc1cccs1)C1CC(c2ccc([N+](=O)[O-])cc2)=NO1 (centres undefined)	none
C=CCn1c(COc2cccc3ccc(C)nc23)nnc1SCC(=O)O	Insulin prom act 450.0
COC(=O)COc1ccc(S(=O)(=O)Nc2ccc(C(N)=O)cc2)cc1C	none
COC(=O)C1=C(C)NC(C)=C(C(=O)OC)C1C(=O)OCC(=O)N1c2ccccc2CC1C (centres undefined)	none
CCOc1ccccc1Nc1nnc(SC(C)C(=O)Nc2nc(-c3ccccc3)cs2)s1 (centres undefined)	none
O=C(NCc1cccnc1)C(=O)NCC1OCCN1S(=O)(=O)c1ccccc1 (centres undefined)	none
COc1ccccc1N(CC(=O)NCc1ccccc1)C(=O)CCC(=O)Nc1cc(C)ccn1	none
O=C(NCCO)C1(c2ccc(Cl)cc2)CCCC1	none
CC(=O)Nc1cc(ON=C(C)C)cc([N+](=O)[O-])c1	none
Cc1ccc(-c2ccc(CCC(=O)O)n2-c2cccc(O)c2)cc1	Insulin prom act 291
CCOc1ccc(CC(=O)Nc2ccc(-c3ccc4nnc(C)n4n3)cc2)cc1	none
Cc1ccc(SCC(=O)NC(=O)c2ccc(S(=O)(=O)N(C)C)cc2)cc1C	none
COc1ccc(C(=O)Oc2cccc(/C=N/NC(N)=S)c2)cc1	none
CC(=O)c1ccc(N2CCN(S(=O)(=O)c3cccc(S(=O)(=O)N4CCOCC4)c3)CC2)cc1	none
CCN(CC)CCNC(=O)C(=O)NCC1OCCN1S(=O)(=O)c1ccc2c(c1)OCCO2 (centres undefined)	none
O=S(=O)(c1cccc(S(=O)(=O)N2CCC(Cc3ccccc3)CC2)c1)N1CCOCC1	none
CCCCC(=O)NCc1ccc(Cl)cc1	none
COc1ccc2oc(C(=O)OCc3c(C)noc3C)c(C)c2c1	none
CCc1ccc2c(c1)/C(=N/OC)C(=O)N2	none
CN(Cc1cn(C)c2ccccc12)C(=S)Nc1cc(F)cc(F)c1	none
c1coc(CN(Cc2ccco2)c2ncnc3c2oc2ccccc23)c1	none
CN(C)C(=O)Cn1c(SCC(=O)NC2CCCCC2)nc2ccccc21	none
CCN(CC)S(=O)(=O)c1ccc(C(=O)Nc2ccc(Cc3ccncc3)cc2)cc1	none
Cc1ccc(Nc2nc(Oc3ccc(=O)[nH]n3)nc(N(C)C)n2)cc1	none
CC(C)NC(=O)c1ccc(COCC(F)(F)C(F)F)cc1	Insulin prom act 80.0
Cc1sc2ccccc2[n+]1CCC(C)S(=O)(=O)[O-] (centres undefined)	none
Cc1cnc(C(=O)NCC(c2ccccc2)c2ccccc2)cn1	none
CC(=O)Nc1c(C(=O)c2ccccc2)oc2ccccc12	none
COc1ccc(/C=C/C(=O)NCCOc2ccc(C)cc2)cc1	none
C=CCOc1ccc(CNc2ccc(NC(=O)CC(C)C)cc2)cc1OC	none
c1ccc(SSc2ccccc2)cc1	none
